Data reported in ChEMBL document CHEMBL4390639, “Design, Synthesis, and Biological Evaluation of Novel Allosteric Protein Disulfide Isomerase Inhibitors” (J Med Chem, 2019).
Activity calls are given as the source filed them. The calls are words filed in the database; no cut-off is given here.

Experiments:
[1] = target: Focal adhesion kinase 1 (Homo sapiens) (UniProt Q05397); assay: Effect on FAK phosphorylation in human U87MG cells at 10 uM measured after 24 hrs by Western blot analysis; format: cell-based
[2] = test system: A 172; assay: Induction of endoplasmic reticulum stress in human A172 cells assessed as increase in GRP78 expression at 20 uM measured after 24 hrs by Western blot analysis; format: functional, cell-based
[3] = target: T1, Protein disulfide-isomerase (Homo sapiens, UniProt P07237); assay: Binding affinity to recombinant human N-terminal His-tagged PDI expressed in Escherichia coli BL21 (DE3) pLysS assessed as change in melting temperature at 100 uM by ROX dye based thermal shift assay
Method in brief: (§1)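 Purified wild-type, C53S/C397S or H256A PDI at 0.5 mg/mL in 50 mM Tris, pH 7.0, with or without 100 μM compound, was mixed with ROX dye in a 20 µL well. DMSO (5% in buffer) was the control. Samples were heated 25–99 °C at 1 °C/min, and the Boltzmann melting temperature shift versus DMSO was reported. Mean ± SD of three experiments.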
Target sequence in this assay (P07237 18-508 limits assumed): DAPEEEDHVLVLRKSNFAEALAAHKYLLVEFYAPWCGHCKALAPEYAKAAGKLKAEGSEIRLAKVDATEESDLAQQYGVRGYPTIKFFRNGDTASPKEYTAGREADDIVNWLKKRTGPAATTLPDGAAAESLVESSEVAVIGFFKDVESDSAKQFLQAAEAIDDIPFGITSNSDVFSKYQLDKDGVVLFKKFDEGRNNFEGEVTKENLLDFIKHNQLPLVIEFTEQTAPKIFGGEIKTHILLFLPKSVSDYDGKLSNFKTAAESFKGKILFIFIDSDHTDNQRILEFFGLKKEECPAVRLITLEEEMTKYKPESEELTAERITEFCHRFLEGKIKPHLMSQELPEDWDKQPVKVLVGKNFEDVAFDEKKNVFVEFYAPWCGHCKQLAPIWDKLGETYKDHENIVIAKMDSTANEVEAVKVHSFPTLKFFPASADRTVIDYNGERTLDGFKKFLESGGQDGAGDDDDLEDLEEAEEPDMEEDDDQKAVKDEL

[4] = test system: Protein disulfide-isomerase (Homo sapiens), P07237 [C53S,C397S]; assay: Binding affinity to recombinant human N-terminal His-tagged PDI C53S/C397S double mutant expressed in Escherichia coli BL21 (DE3) pLysS assessed as change in melting temperature at 100 uM by ROX dye based thermal shift assay; method in brief: as §1
[5] = test system: D54 cell line; assay: Inhibition of colony formation in 1 to 6 Gy-irradiated human D54 cells at 1 uM measured after 10 to 12 days by crystal violet staining based assay; format: functional, cell-based
Method in brief: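 D54 cells irradiated at 0, 1, 2, 4 or 6 Gy and plated immediately at 200–1000 cells/well according to dose. Treated with DMSO, 0.05 μM PACMA31 or 1 μM compounds, grown 10–12 days, then colonies stained with 0.1% crystal violet.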

[6] = test system: U-87 MG; assay: Cytotoxicity against human U87MG cells assessed as inhibition of cell proliferation at <IC50 measured after 72 hrs by MTT assay relative to control; format: functional, U-87MG ATCC
[7] = test system: A 172; assay: Cytotoxicity against human A172 cells assessed as inhibition of cell growth measured after 72 hrs by MTT assay; format: functional, cell-based; settings: Homo sapiens, A 172, 72 h; read-out: IC50
Method in brief: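 A172 and NU04 cells were seeded at 4000 cells/well and U87MG at 5000 cells/well, incubated overnight at 37 °C, 5% CO2, then exposed to compound or vehicle for 72 h. MTT (3 mg/mL) was added for 4 h, formazan was dissolved in DMSO, and absorbance was read at 570 nm. IC50 came from nonlinear regression; mean ± SD of at least three experiments.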

[8] = target: T1, Protein disulfide-isomerase; assay: Inhibition of recombinant human N-terminal His-tagged PDI expressed in Escherichia coli BL21 (DE3) pLysS at 100 uM measured after 1 hr by ANS dye based fluorescence spectra analysis
Method in brief: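 ANS spectral scan: PDI incubated with 100 μM compounds or matching DMSO in TBS for 1 h at 37 °C. ANS then added and incubated 20 min at 25 °C in the dark. Fluorescence spectrum recorded with excitation 370 nm, emission 400–700 nm.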
Target sequence in this assay (P07237 18-508 limits assumed): as above

[9] = test system: U-87 MG; assay: Effect on MMP2 expression in human U87MG cells at 10 uM measured after 24 hrs by Western blot analysis; format: functional, cell-based; settings: U-87MG ATCC
[10] = test system: U-87 MG; assay: Effect on PDI expression in human U87MG cells at 20 uM measured after 24 hrs by Western blot analysis; format: functional, cell-based; settings: U-87MG ATCC
[11] = target: T1, Protein disulfide-isomerase; assay: Inhibition of recombinant human N-terminal His-tagged PDI expressed in Escherichia coli BL21 (DE3) pLysS assessed as reduction in enzyme-mediated bovine insulin aggregation at 40 uM measured after 1 hr in presence of 1 to 2 mM NAC
Method in brief: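 Compounds pretreated with NAC for 30 min at 37 °C, then added to the insulin reductase assay at final 40 μM compound with 0, 1, 2 or 5 mM NAC. The assay uses 0.4 μM PDI preincubated 1 h at 37 °C, then DTT and bovine insulin, read at 620 nm, with % activity at 80 min.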
Target sequence in this assay (P07237 18-508 limits assumed): as above

[12] = test system: U-87 MG; assay: Up regulation of CYYR1-AS1 gene expression in human U87MG cells at 16 uM incubated for 4 hrs followed by bromouridine addition during last 30 mins of incubation by TRIzol-reagent based Bru-Seq analysis relative to control; format: functional, U-87MG ATCC
Method in brief: (§2)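 U87MG cells exposed to compound or DMSO vehicle for 4 h, with 2 mM bromouridine added for the final 30 min. Total RNA isolated with TRIzol; Bru-labelled nascent RNA captured on anti-BrdU antibody-conjugated magnetic beads and sequenced. Transcript abundance expressed as RPKM relative to DMSO. Experiment performed once.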

[13] = test system: U-87 MG; assay: Down regulation of BIRC3 gene expression in human U87MG cells at 16 uM incubated for 4 hrs followed by bromouridine addition during last 30 mins of incubation by TRIzol-reagent based Bru-Seq analysis relative to control; format: functional, U-87MG ATCC
[14] = test system: U-87 MG; assay: Up regulation of TRIM16L gene expression in human U87MG cells at 16 uM incubated for 4 hrs followed by bromouridine addition during last 30 mins of incubation by TRIzol-reagent based Bru-Seq analysis relative to control; format: functional, U-87MG ATCC
[15] = test system: U-87 MG; assay: Down regulation of AC124276.2 gene expression in human U87MG cells at 16 uM incubated for 4 hrs followed by bromouridine addition during last 30 mins of incubation by TRIzol-reagent based Bru-Seq analysis relative to control; format: functional, U-87MG ATCC
[16] = test system: U-87 MG; assay: Down regulation of HIST1H4B gene expression in human U87MG cells at 16 uM incubated for 4 hrs followed by bromouridine addition during last 30 mins of incubation by TRIzol-reagent based Bru-Seq analysis relative to control; format: functional, U-87MG ATCC
[17] = target: T1, Protein disulfide-isomerase; assay: Binding affinity to recombinant human N-terminal His-tagged PDI expressed in Escherichia coli BL21 (DE3) pLysS by ROX dye based thermal shift assay
Method in brief: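 Thermal shift conditions: PDI (0.5 mg/mL, 50 mM Tris, pH 7.0) with ROX dye, heated 25–99 °C at 1 °C/min. […] Kd was fitted from melting-temperature change versus vehicle.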
Target sequence in this assay (P07237 whole entry): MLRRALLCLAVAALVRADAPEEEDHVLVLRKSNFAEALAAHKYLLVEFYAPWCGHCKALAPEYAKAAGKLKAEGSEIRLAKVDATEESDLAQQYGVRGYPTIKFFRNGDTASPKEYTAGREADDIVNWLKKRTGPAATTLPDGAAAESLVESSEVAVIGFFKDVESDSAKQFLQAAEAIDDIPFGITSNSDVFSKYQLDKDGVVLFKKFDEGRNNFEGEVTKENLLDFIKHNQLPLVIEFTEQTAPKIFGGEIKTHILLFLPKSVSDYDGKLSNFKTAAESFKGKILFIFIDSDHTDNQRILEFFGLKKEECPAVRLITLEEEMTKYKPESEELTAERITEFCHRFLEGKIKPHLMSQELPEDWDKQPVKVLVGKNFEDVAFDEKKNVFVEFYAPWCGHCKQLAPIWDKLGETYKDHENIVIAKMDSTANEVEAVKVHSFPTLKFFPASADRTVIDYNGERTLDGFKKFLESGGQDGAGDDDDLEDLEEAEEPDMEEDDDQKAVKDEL

[18] = test system: U-87 MG; assay: Down regulation of ANKRD36 gene expression in human U87MG cells at 10 uM incubated for 4 hrs followed by bromouridine addition during last 30 mins of incubation by TRIzol-reagent based Bru-Seq analysis relative to control; format: functional, U-87MG ATCC
[19] = test system: U-87 MG; assay: Up regulation of ADAMTS5 gene expression in human U87MG cells at 10 uM incubated for 4 hrs followed by bromouridine addition during last 30 mins of incubation by TRIzol-reagent based Bru-Seq analysis relative to control; format: functional, U-87MG ATCC; method in brief: as §2
[20] = test system: U-87 MG; assay: Down regulation of SLITRK5 gene expression in human U87MG cells at 10 uM incubated for 4 hrs followed by bromouridine addition during last 30 mins of incubation by TRIzol-reagent based Bru-Seq analysis relative to control; format: functional, U-87MG ATCC
Method in brief: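 Nascent transcription (Bru-seq) in U87MG cells: treatment at 10 μM for 4 h, with 2 mM bromouridine added for the final 30 min. Total RNA isolated with TRIzol; Bru-labelled RNA captured using anti-BrdU antibody on magnetic beads, then sequenced. Transcript traces reported as RPKM compared with DMSO-treated cells. Single experiment.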

Sequence of Focal adhesion kinase 1 (Homo sapiens) (Q05397 2-1052 limits assumed): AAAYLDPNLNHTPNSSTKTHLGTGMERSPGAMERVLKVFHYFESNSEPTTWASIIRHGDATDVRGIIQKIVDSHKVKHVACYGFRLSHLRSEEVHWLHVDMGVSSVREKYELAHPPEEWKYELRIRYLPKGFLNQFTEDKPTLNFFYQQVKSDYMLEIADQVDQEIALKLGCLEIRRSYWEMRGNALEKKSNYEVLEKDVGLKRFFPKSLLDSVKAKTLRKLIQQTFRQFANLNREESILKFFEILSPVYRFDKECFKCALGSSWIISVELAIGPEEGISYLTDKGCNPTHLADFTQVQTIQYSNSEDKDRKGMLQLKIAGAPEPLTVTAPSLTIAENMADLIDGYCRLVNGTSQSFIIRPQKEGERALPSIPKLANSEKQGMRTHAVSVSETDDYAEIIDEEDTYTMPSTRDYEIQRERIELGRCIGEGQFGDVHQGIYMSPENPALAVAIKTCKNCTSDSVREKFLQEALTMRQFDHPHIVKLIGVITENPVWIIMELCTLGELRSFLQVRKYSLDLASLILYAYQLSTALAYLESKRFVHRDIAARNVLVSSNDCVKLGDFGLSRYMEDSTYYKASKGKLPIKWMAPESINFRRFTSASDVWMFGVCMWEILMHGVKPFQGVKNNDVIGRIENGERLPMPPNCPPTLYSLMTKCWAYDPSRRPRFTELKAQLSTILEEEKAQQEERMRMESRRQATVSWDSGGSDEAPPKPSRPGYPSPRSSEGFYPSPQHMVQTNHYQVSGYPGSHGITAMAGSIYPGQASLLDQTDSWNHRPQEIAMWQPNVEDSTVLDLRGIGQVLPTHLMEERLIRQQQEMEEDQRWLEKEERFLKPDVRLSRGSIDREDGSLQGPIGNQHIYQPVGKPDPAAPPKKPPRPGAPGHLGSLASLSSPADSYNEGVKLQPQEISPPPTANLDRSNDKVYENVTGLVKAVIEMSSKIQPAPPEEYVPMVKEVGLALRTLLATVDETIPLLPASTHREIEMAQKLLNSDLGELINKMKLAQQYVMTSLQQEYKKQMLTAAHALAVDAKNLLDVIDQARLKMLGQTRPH
Sequence of Protein disulfide-isomerase (Homo sapiens), P07237 [C53S,C397S] (P07237 whole entry C53S/C397S): as the sequence (P07237 whole entry) above, with C53S, C397S counted along it

| Structure (SMILES) | Activity [1] | ΔTm [3] [°C] | Activity [4] | inhibition [8] | inhibition [11] | Kd [17] [µM] | Activity [2] | inhibition [5] | inhibition (INH) [6] [%] | IC50 [7] [µM] | Activity [9] | Activity [10] | fold change (FC) [12] | fold change (FC) [13] | fold change (FC) [14] | fold change (FC) [15] | fold change (FC) [16] | fold change (FC) [18] | fold change (FC) [19] | fold change (FC) [20] |
| --- | --- | --- | --- | --- | --- | --- | --- | --- | --- | --- | --- | --- | --- | --- | --- | --- | --- | --- | --- | --- |
| O=C(/C=C/c1ccc(-c2cccnc2)cc1)c1cccc(O)c1 | inactive | 2.83 | Active | Active | – | – | Active | Active | >50 | 11 | inactive | inactive | – | – | – | – | – | – | – | – |
| CCCCCN(CCCCC)S(=O)(=O)c1ccc(C(=O)/C=C/c2cccc(O)c2)cc1 | inactive | 3.58 | Active | Active | Active | – | Active | – | – | 11.3 | inactive | inactive | – | – | – | – | – | – | – | – |
| CCCCCN(CCCCC)S(=O)(=O)c1ccc(C(=O)/C=C/c2cccc(C#N)c2)cc1 | inactive | 0.52 | – | – | – | – | Active | – | – | 9 | inactive | inactive | – | – | – | – | – | 2.4 | 9.6 | 3.6 |

Second part, led by results:

| Activity [1] | ΔTm [3] [°C] | Activity [4] | inhibition [8] | inhibition [11] | Kd [17] [µM] | Structure (SMILES) | Activity [2] | inhibition [5] | inhibition (INH) [6] [%] | IC50 [7] [µM] | Activity [9] | Activity [10] | fold change (FC) [12] | fold change (FC) [13] | fold change (FC) [14] | fold change (FC) [15] | fold change (FC) [16] | fold change (FC) [18] | fold change (FC) [19] | fold change (FC) [20] |
| --- | --- | --- | --- | --- | --- | --- | --- | --- | --- | --- | --- | --- | --- | --- | --- | --- | --- | --- | --- | --- |
| inactive | 1.86 | Active | Active | Active | – | COC(=O)c1cccc(/C=C/C(=O)c2cccc(O)c2)c1 | Active | – | >50 | 19.5 | inactive | inactive | 4.3 | 3.3 | 4.9 | 2.9 | 2.7 | – | – | – |
| inactive | 2.85 | Active | Active | – | 9.8 | N#Cc1cccc(/C=C/C(=O)c2ccc(O)cc2)c1 | Active | Active | – | 16.8 | inactive | inactive | – | – | – | – | – | – | – | – |
